For assay [1], the system named is α-glycosidase. The experiment in a line: In vitro α-glycosidase inhibition assay. The assay is classed as biochemical. The note with it: ratio of IC50 values against acarbose.
Assay [2] concerns α-glycosidase. The experiment in a line: Enzyme kinetic study. It counts as biochemical. The settings on record: Lineweaver–Burk plot. The essentials: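 Double-reciprocal analysis: reciprocal rate (1/V) plotted against reciprocal substrate concentration (1/[S]) at several inhibitor concentrations to assign the inhibition mode; Ki obtained from a secondary plot of inhibitor concentration [I] versus 1/Vi'max.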

The target in assay [3] is α-glycosidase. The note with it: cited from earlier work.

Each structure is given as a SMILES string. Entries after “also recorded” stand apart in the source; their conditions may differ. Like-named read-outs stand apart in the source and are kept apart here.

Turning to `O=C(Cn1cc(COc2ccc(-c3nc4ccccc4[nH]3)cc2)nn1)Nc1cnc(-c2ccccc2)s1` [9a, 2-{4-[4-(1H-1,3-benzodiazol-2-yl)phenoxymethyl]-1H-1,2,3-triazol-1-yl}-N-(2-phenyl-1,3-thiazol-5-yl)acetamide], in the assay with α-glycosidase [1], the “improvement in potency compared to acarbose” value is reported as “around 39 fold”.
As to `O=C(Cn1cc(COc2ccc(-c3nc4ccccc4[nH]3)cc2)nn1)Nc1cnc(-c2ccc(Br)cc2)s1` [9c, 2-{4-[4-(1H-1,3-benzodiazol-2-yl)phenoxymethyl]-1H-1,2,3-triazol-1-yl}-N-[2-(4-bromophenyl)-1,3-thiazol-5-yl]acetamide], in the assay on α-glycosidase [2], the type of inhibition result is reported as “uncompetitive inhibitors; also recorded: uncompetitive type of inhibition”.
The same measure, in the same setting: the entry for `COc1cc(-c2nc3ccccc3[nH]2)ccc1OCc1cn(CC(=O)Nc2cnc(-c3ccccc3)s2)nn1` [9g, 2-{4-[4-(1H-1,3-benzodiazol-2-yl)-2-methoxyphenoxymethyl]-1H-1,2,3-triazol-1-yl}-N-(2-phenyl-1,3-thiazol-5-yl)acetamide] is “uncompetitive inhibitors; also recorded: uncompetitive type of inhibition”.
In the case of `COc1cc(-c2nc3ccccc3[nH]2)ccc1OCc1cn(CC(=O)Nc2cnc(-c3ccc(C)cc3)s2)nn1` [9i, 2-{4-[4-(1H-1,3-benzodiazol-2-yl)-2-methoxyphenoxymethyl]-1H-1,2,3-triazol-1-yl}-N-[2-(4-methylphenyl)-1,3-thiazol-5-yl]acetamide], the “improvement in potency compared to acarbose” value in the assay with α-glycosidase [1] is given as 15 fold.
Take `Cc1ccc(-c2ncc(NC(=O)Cn3cc(COc4ccc(-c5nc6ccc(C)cc6[nH]5)cc4)nn3)s2)cc1` [9m, 2-{4-[4-(6-Methyl-1H-1,3-benzodiazol-2-yl)phenoxymethyl]-1H-1,2,3-triazol-1-yl}-N-[2-(4-methylphenyl)-1,3-thiazol-5-yl]acetamide]: the type of inhibition entry in the assay on α-glycosidase [2] is “uncompetitive inhibitors; also recorded: uncompetitive type of inhibition”.
With `C[C@H]1O[C@H](O[C@H]2[C@H](O)[C@@H](O)[C@@H](O[C@H]3[C@H](O)[C@@H](O)C(O)O[C@@H]3CO)O[C@@H]2CO)[C@H](O)[C@@H](O)[C@@H]1N[C@H]1C=C(CO)[C@@H](O)[C@H](O)[C@H]1O` (stereo partly shown) [Acarbose], the IC50 at α-glycosidase [3] (arylthiazole-pyridine derivatives) was 856.5 ± 5.6 µM; at α-glycosidase [3] (benzimidazole bearing bis-Schiff bases), 38.5 µM; at α-glycosidase [3] (benzimidazole-1,2,3-triazole hybrids), 750 ± 12.5 µM; at α-glycosidase [3] (benzimidazole-based oxadiazole derivatives), 38.5 ± 0.8 µM; on α-glycosidase [3] (thiourea derivatives bearing benzimidazole), 774 µM.

In general, IC50 refers to the point on the concentration scale where inhibition reaches its midpoint.
